# Bioassay records: PubChem BioAssay, several laboratories
# Rows were chosen to be rich in hits. Some 0.6% of all compounds tested hit in one or more screens of this group.
# GSK3A inh – blocks human GSK-3 alpha kinase; P49840; ADP-Glo luminescence, 60 min; inhibition, % at 10 µM; hit rate 0.1% among 320,000; AID 2650;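 active = more than half of replicates show inhibition above 20%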;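 note: GST-tagged GSK-3 alpha with peptide substrate and 25 µM ATP; 0% = DMSO neutral wells and 100% = GW8510 positive control wells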
# Target sequence (P49840 whole entry, looked up): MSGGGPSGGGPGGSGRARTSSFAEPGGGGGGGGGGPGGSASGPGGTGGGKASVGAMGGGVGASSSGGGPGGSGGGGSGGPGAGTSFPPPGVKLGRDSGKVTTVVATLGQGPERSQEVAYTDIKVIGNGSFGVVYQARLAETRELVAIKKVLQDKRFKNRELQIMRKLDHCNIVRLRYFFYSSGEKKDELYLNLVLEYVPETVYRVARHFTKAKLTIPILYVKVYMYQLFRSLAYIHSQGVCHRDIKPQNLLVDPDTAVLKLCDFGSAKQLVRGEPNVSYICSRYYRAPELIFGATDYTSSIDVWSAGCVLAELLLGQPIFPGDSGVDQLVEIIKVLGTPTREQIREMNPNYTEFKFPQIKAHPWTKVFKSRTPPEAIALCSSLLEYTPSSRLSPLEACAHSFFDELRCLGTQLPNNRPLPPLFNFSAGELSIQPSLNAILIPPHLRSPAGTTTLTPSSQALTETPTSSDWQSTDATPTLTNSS
# GSK3B inh – inhibitors of human GSK3beta kinase. AID 2097. hit rate 0.038% among 300,000. GST-GSK3beta kinase, ADP-Glo luminescence, 60 min; active compounds read low. activity score (negative = inhibition), % at 10 µM;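 active = more than half of replicate wells score below -50%, meaning over 50% inhibition versus plate controls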;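 note: 0% = median DMSO wells and -100% = median GW8510 positive control wells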
#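 Assay system: GST-fused GSK3beta enzyme, cell-free / Medium: Tris pH 7.5 buffer with MgCl2, DTT, BSA, heparin / Also added: peptide substrate plus 25 µM ATP (final) / Compound: 10 µM single point / Timing: kinase reaction with compound 60 min at room temperature / Detection: ADP-Glo luminescence / Benchmarks: DMSO neutral wells and GW8510 at 20 µM as positive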
# STK33 inh – blocks human STK33 kinase activity. inhibition, % at 10 µM. Q9BYT3. AID 2661. hit rate 0.073% among 320,000. purified STK33, MBP phosphorylation, ADP-Glo luminescence;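 active = inhibition at or above 25%, using the most active replicate where run in duplicate; inactive = inhibition below 25%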
# Efflux pump inh – blocks antifungal efflux pumps in multiplex yeast assay; S. cerevisiae Candida pump triplex, Nile Red efflux; inhibition, % at 10 µM; hit rate 0.44% among 330,000; AID 485275;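 active = plate passing quality check with inhibition over a set limit, or well fluorescence over plate mean plus 4 SD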;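 note: Nile Red retained in pooled yeast measured as flow cytometry median fluorescence; 0% = buffer negative control and 100% = Enniatin B positive control; higher means more Nile Red kept so more efflux inhibition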
# PolyA inh – blocks polyadenylation in yeast reporter cells; S. cerevisiae SKY197-pL101 polyadenylation reporter, beta-gal luminescence; efflux-impaired pdr1/pdr3 knockout yeast; score 100 = 6 SD above DMSO; activity score, % at 12 µM; hit rate 0.02% among 300,000;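 active = lowest replicate activity score at least 50, where 100 means six control SD above control mean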;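 note: yeast exposed to compound for 9 h at 30 °C; higher score means more reporter readthrough which indicates perturbed polyadenylation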
# Cmpd fluor yeast – compound fluorescence in yeast efflux pump counter-screen; shares compounds with Efflux pump inh; S. cerevisiae AD/pABC3, flow cytometry; fluorescence ratio to DMSO, % at 10 µM; hit rate 4% among 1,700;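 active = fluorescence ratio to DMSO above its plate's cutoff, the plate mean ratio plus 5 SD, cut at about 210% in these data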;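 note: unstained yeast with no Nile Red so the signal is compound autofluorescence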
# Mdr1 pump inh – blocks the Candida albicans Mdr1 efflux pump in yeast; hit rate 1% among 1,700; AID 588518; S. cerevisiae AD/CaMDR1, Nile Red efflux, flow cytometry; inhibition, % at 10 µM; shares compounds with Efflux pump inh; in the data active = inhibition above about 26%;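 note: 0% = DMSO vehicle and 100% = reference inhibitor; higher means more Nile Red retained so more efflux inhibition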
# Cdr2 pump inh – Candida Cdr2 efflux pump inhibition; Nile Red retention ratio vs DMSO, % at 10 µM; shares compounds with Efflux pump inh; S. cerevisiae AD/CaCDR2, Nile Red retention, flow cytometry; hit rate 4% among 1,700; AID 588520; in the data active = Nile Red retention ratio vs DMSO above about 190%;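 note: higher ratio means more blocking of Cdr2 efflux of the dye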
# Cdr1 pump inh – blocks the Candida albicans Cdr1 efflux pump in yeast | shares compounds with Efflux pump inh | S. cerevisiae AD/CaCDR1, Nile Red efflux, flow cytometry | AID 588522 | hit rate 1% among 1,700 | inhibition, % at 10 µM;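 active = inhibition above the screen-wide mean plus twice its standard deviation, cut at about 32% in these data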
# Starred values were filed as active, the others as inactive; u = inconclusive; x = no result shown.
SMILES,GSK3A inh,GSK3B inh,STK33 inh,Efflux pump inh,PolyA inh,Cmpd fluor yeast,Mdr1 pump inh,Cdr2 pump inh,Cdr1 pump inh
O=C(N/N=C/c1cccc(F)c1)c1c(O)c2c([nH]c1=O)CCCC2,1,0,0,8.9*,26,84,0,100,0
CCCCCC1C/C(=N\O)C=C(C)C1C(=O)OC (stereo not drawn),-3,1,-2,1.5*,-3,99,0,103,0
CN(Cc1c(C(=O)N/N=C/c2ccccc2)nnn1-c1nonc1N)C1CCCCC1,4,1,0,0,27,x,x,x,x
O=C(NCCc1cccc(Cl)c1)c1cc2ccccc2oc1=O,-2,1,-1,0,6,x,x,x,x
CCCCN(C)CCCNC(=O)c1cn(CC)c2ccc(S(=O)(=O)N3CCc4ccccc4C3)cc2c1=O,0,-1,0,0,7,x,x,x,x
c1cnn(-c2nc(N3CCOCC3)nc(N3CCOCC3)n2)c1,0,0,1,0,9,x,x,x,x
Cc1cc(C)n(CC(=O)NNC(=O)CC(C)c2ccccc2)n1 (stereo not drawn),0,x,-1,0,x,x,x,x,x
O=C(CCn1nnnc1CN1CCOCC1)N1CCC(c2ccccc2F)C1 (stereo not drawn),-1,0,-3,0,-9,x,x,x,x
COc1ccc([C@H]2[C@H](C(=O)C(C)(C)C)N3N=Cc4ccccc4C3[C@]23N=C(c2ccccc2)OC3=O)cc1 (stereo partly drawn),11,-1,6,0.8*,4,121,0,129,0
N=C1C(c2ccccc2)=C(O)CN1c1cccc(S(=O)(=O)N2CCCCC2)c1,-1,0,3,0,-10,x,x,x,x
NC(=S)N/N=C/c1ccc2ccccc2c1,0,1,-2,8.2*,-25,112,0,108,0
COc1cc2c(cc1OC)C(=O)N1[C@H]3c4cc(C)ccc4OC[C@@H]3[C@H](c3ccccc3)[C@]1(C)C(=O)N2,0,x,-1,0,x,117,1,121,1
CCOC(=O)N1CCN(C(=S)NC(=O)c2cccc(OC)c2)CC1,-3,x,0,0,x,x,x,x,x
COc1ccccc1C1CCN(Cc2c(C)[nH]c3ccccc23)CC1,2,-3,-1,0.9*,-11,108,0,96,0
CCCCOP(=O)(c1ccc(N(C)C)cc1)C(Nc1ccccc1)c1ccccc1 (stereo not drawn),1,0,1,0,1,x,x,x,x
Cc1cccc(Nc2cc(=O)[nH]c(=O)[nH]2)c1,1,7,1,6.5*,17,102,0,116,0
COc1ccc(-c2nc(Cn3c(SCc4ccc(C)cc4)nc4ccncc43)c(C)o2)cc1OC,-1,5,-1,0.4*,-24,103,0,102,0
CC(=O)OC[C@H]1O[C@@H](O[C@H]2C[C@]3(C)C(C[C@@H](O)C4C([C@]5(C)CC[C@@H](C(C)(C)O)O5)CC[C@]43C)[C@@]3(C)CC[C@H](O)C(C)(C)C23)[C@H](O[C@@H]2O[C@@H](C)[C@H](O)[C@@H](O)[C@H]2O)[C@@H](O)[C@@H]1O (stereo partly drawn),0,x,0,0,x,x,x,x,x
Cc1ccc(C(C(=O)NC2CCCC2)N(Cc2ccco2)C(=O)CCC(=O)Nc2cc(C)on2)cc1 (stereo not drawn),2,-4,1,0,25,87,0,95,0
O=C(c1ccc(NS(=O)(=O)c2ccc(F)cc2)cc1)N1CCC1,0,-4,0,1,u,x,x,x,x
CCOC(=O)c1ccccc1NC(=O)CSc1ccc(-c2cccnc2)nn1,-2,-2,0,1.5*,x,87,0,91,0
NC(=O)NC(=O)COC(=O)c1cccc(S(=O)(=O)N2CCCCCC2)c1,2,0,1,0,-1,x,x,x,x
